The text below walks through data of ChEMBL document CHEMBL1144676, “Synthesis and structure-activity relationships of a series of benzazepine derivatives as 5-HT2C receptor agonists” (Bioorg Med Chem, 2008).

The structures appear in SMILES notation. pKi: −log10 of the molar value.

For test [1], the target named is T1, 5-hydroxytryptamine receptor 2C (Homo sapiens, UniProt P28335).
T1 sequence (P28335 whole entry): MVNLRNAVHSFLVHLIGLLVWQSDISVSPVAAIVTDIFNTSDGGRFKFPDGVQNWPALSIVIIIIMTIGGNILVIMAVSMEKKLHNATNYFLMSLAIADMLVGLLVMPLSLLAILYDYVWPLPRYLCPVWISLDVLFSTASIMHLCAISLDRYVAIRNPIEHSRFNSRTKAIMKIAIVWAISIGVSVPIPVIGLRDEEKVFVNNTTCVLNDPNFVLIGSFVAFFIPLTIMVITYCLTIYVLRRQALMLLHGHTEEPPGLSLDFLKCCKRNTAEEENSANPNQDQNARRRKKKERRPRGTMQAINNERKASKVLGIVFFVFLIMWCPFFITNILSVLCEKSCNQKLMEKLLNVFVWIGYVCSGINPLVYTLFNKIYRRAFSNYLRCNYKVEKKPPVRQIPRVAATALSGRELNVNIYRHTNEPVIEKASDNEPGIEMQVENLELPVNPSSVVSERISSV
Kind of test: Displacement of [3H]5-HT from human 5HT2C receptor expressed in CHO cells. It counts as cell-based. The method in brief: (§1)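 Radioligand displacement of [3H]5-HT using membranes from CHO cells (5-HT2C, 5-HT2A) or HEK293-EBNA cells (5-HT2B). Medium: 50 mM Tris-HCl pH 7.4, 4 mM CaCl2, pargyline, 0.1 mg/mL ascorbic acid. Incubated 37 C for 30 min, then vacuum-filtered on PEI-treated GF/B filters and counted by scintillation. Non-specific binding defined with 10 µM 5-HT. Ki obtained by Cheng-Prusoff.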
In general terms: In a radioligand displacement assay an active substance lowers the binding of a labelled ligand.

For test [2], the target named is T2, 5-hydroxytryptamine receptor 2A (Homo sapiens, UniProt P28223). In words: Displacement of [3H]5-HT from human 5HT2A receptor expressed in CHO cells. It counts as cell-based. The gist of the method:
as §1

The target in test [3] is 5-hydroxytryptamine receptor 2B (Homo sapiens, UniProt P41595). In words: Displacement of [3H]5-HT from human 5HT2B receptor expressed in HEK293-EBNA cells. It counts as cell-based. The gist of the method: as §1
Chain of 5-hydroxytryptamine receptor 2B (P41595 whole entry): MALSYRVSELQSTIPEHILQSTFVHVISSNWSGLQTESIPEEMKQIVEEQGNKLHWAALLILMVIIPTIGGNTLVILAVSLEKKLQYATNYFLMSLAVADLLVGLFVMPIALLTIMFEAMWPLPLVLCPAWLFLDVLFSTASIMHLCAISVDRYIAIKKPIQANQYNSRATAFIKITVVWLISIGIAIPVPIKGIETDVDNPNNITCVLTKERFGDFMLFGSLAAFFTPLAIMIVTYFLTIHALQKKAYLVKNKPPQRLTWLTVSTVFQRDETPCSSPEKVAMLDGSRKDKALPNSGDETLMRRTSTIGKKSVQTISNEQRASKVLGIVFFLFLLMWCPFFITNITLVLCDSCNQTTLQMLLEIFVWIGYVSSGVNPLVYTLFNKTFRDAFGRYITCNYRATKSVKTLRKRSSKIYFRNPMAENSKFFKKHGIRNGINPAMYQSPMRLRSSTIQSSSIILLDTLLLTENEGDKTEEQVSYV
Test [4] concerns the target Serotonin 2 receptors; 5-HT2a & 5-HT2c (Homo sapiens) (UniProt P28223+P28335). In words: Selectivity for human 5HT2C receptor over human 5HT2A receptor.
A further test is filed under the species Homo sapiens. Kind of test: Selectivity for human 5HT2C receptor over human 5HT2B receptor.
The target of test [5] is T3, 5-hydroxytryptamine receptor 2C (Homo sapiens) (UniProt P28335).
T3 sequence (whole entry): T1 sequence (P28335 whole entry)
Kind of test: Intrinsic activity at human 5HT2C receptor expressed in CHO cells assessed as myo-[3H]inositol turnover relative to 5-hydroxytryptamine. It counts as functional, cell-based. The gist of the method: (§2)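 Receptor-expressing CHO cells cultured 1 day, then labelled 24 h with myo-[3H]inositol (3 µCi/mL). Cells washed, held in PBS 20 min, then PBS-LiCl 20 min, then exposed 20 min to compound in PBS-LiCl. Stopped with PCA; [3H]inositol phosphates isolated on AG1-X8 anion-exchange columns and counted. Emax expressed relative to 10 µM 5-HT (100%), derived by non-linear fitting.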

Test [6] deals with T2, 5-hydroxytryptamine receptor 2A. Kind of test: Intrinsic activity at human 5HT2A receptor expressed in CHO cells assessed as myo-[3H]inositol turnover relative to 5-hydroxytryptamine. It counts as functional, cell-based. The method in brief: as §2
Test [7] has as its system Rattus norvegicus. In words: Effect on penile erection in po dosed rat. It counts as functional. The note with it: read-out: MED. The method in brief:
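Rats given compound orally and placed singly in clear cages; penile erections counted over 30 min post-dose, with testing between 13:00 and 19:00. Erection scored as pelvic thrusts, rising onto hind limbs, engorged penis and licking. MED taken as the lowest dose differing from vehicle at p < 0.05.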

Test [8] relates to Rattus norvegicus. In words: Cardiovascular effect in po dosed rat assessed as increase in mean arterial blood pressure. The note with it: Artery. It counts as functional, organism-based. The method in brief:
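Carotid artery catheterised under pentobarbital (60 mg/kg ip). After at least 2 days of recovery, conscious rats stabilised ≥30 min in cages and then dosed orally at 3–30 mg/kg. Mean arterial blood pressure recorded via the catheter. A 5-HT2A antagonist, MDL100907, was also used.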

Chain of Serotonin 2 receptors; 5-HT2a & 5-HT2c (Homo sapiens) (P28223 whole entry, looked up, one chain of several): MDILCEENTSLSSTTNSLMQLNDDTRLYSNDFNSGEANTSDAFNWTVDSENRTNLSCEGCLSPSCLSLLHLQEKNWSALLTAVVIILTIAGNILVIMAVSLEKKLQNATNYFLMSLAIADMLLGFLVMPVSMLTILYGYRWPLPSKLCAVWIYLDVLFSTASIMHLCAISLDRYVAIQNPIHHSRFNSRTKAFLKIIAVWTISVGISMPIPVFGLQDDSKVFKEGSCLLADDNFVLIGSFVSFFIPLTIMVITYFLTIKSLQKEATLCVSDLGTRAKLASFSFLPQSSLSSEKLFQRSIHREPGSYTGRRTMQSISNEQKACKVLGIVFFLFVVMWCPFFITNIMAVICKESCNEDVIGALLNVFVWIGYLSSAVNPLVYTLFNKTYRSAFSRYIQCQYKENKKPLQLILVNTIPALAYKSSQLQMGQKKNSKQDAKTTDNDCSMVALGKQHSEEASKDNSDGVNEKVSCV
T2 sequence (P28223 whole entry): as the sequence (P28223 whole entry, looked up, one chain of several) above

As for `CN1CCc2ccc([N+](=O)[O-])c(Cl)c2CC1`, the pKi was 7.18 in test [1], 6.40 in test [2] and 6.00 in test [3]. Further, the Ratio Ki in test [4] was determined as 6; in the test filed under Homo sapiens it was 5. Also, the figures for the maximal effect (Emax) in [5] and in test [6] were 85% and 7%, respectively.
In the case of `N#Cc1ccc2c(c1Cl)CCNCC2`, the pKi in test [1] is 8.29; in test [2] it was 7.52; in test [3], 7.19. Further, the Ratio Ki in test [4] was found to be 6; in the test filed under Homo sapiens, 13. The figures for the Emax in test [5] and in test [6] were 81% and 23%, respectively.
`CCc1cc2c(ccc3cnn(C[C@H](C)N)c32)o1`: the negative logarithm of the Ki (pKi) in test [3] is 8.60. In addition, the Ratio Ki was determined as 15 in test [4] and 2.8 in the test listed under Homo sapiens. In the test with Rattus norvegicus [7], the minimal effective dose came to 0.3 mg/kg. Further, in the test with Rattus norvegicus [8], the Activity result is “Dose-dependent effect”.
In the case of `Clc1c(Br)ccc2c1CCNCC2`, the pKi is 8.62 in [1], 8.00 in test [2] and 7.60 in test [3]. For the same molecule, the Ratio Ki in test [4] was found to be 4; in the test filed under Homo sapiens it was 10. For the same molecule, the maximum response (Emax) in test [5] turned out to be 71%; in [6] it was 32%.
On to `Clc1ccc2c(c1Cl)CCNCC2`, for which the negative logarithm of the Ki (pKi) is 8.06 in test [1], 7.03 in test [2] and 7.00 in [3]. The Ratio Ki (in test [4]; in the test filed under Homo sapiens) was 11 in each case. Also, the maximal response (Emax) in test [5] is 87%; in test [6], 27%. For the same molecule, the minimal effective dose with Rattus norvegicus [7] came out at 0.3 mg/kg.
For the molecule `c1cc2c3c(ccc2o1)CCNCC3`, the pKi in test [1] was 7.70; in test [2], 7.34; in test [3], 7.05. Also, the Ratio Ki stood at 2 in test [4] and 5 in the test listed under Homo sapiens. In addition, the Emax in test [5] was 82%; in [6], 47%.
For `O=[N+]([O-])c1ccc2c(c1Cl)CCNCC2`, the pKi in test [1] is 7.85; in [2] it was 7.29; in [3] it was 6.52. The figures for the Ratio Ki (in test [4]; in the test listed under Homo sapiens) were 4 and 21, respectively. In addition, the maximal effect (Emax) was found to be 86% in [5] and 38% in test [6].
With `Fc1ccc2c(c1Cl)CCNCC2`, the pKi in test [1] was 7.37; in test [2], 6.89; in test [3] it was 6.39. Besides, the Ratio Ki in test [4] came to 3; in the test filed under Homo sapiens, 10. The figures for the Emax in [5] and in [6] were 80% and 26%, respectively.
For `c1cc2ccc3c(c2o1)CCNCC3`, the negative-log Ki (pKi) in test [1] is 7.64; in [2] it was 7.00; in test [3], 7.47. The Ratio Ki came to 4 in test [4] and 1 in the test filed under Homo sapiens. Also, the Emax in [5] turned out to be 57%; in [6] it was 40%.
Take `COc1ccc2c(c1Cl)CCNCC2`: the pKi in test [1] was 7.70; in test [2], 7.21; in test [3] it was 7.08. Besides, the Ratio Ki in [4] is 3; in the test filed under Homo sapiens, 4. For the same molecule, the Emax in test [5] was determined as 88%; in [6] it was 56%.
With `CNc1ccc2c(c1Cl)CCNCC2`, the pKi was 7.34 in test [1], 7.05 in test [2] and 6.68 in test [3]. Further, the Ratio Ki amounted to 2 in test [4] and 5 in the test filed under Homo sapiens. Also, the values for the Emax in [5] and in test [6] were 81% and 90%, respectively.

In general, pKi refers to the negative decadic logarithm of the Ki, by convention in mol/L. By Emax is commonly meant the greatest response seen or fitted, relative to the assay's reference.
